From ChEMBL document CHEMBL1255289, “In vitro antifungal activities of isavuconazole (BAL4815), voriconazole, and fluconazole against 1,007 isolates of zygomycete, Candida, Aspergillus, Fusarium, and Scedosporium species” (2008)
≈ marks a conversion by molar mass, not a printed value.

Experiments:
Type in all cases: functional
Pichia kudriavzevii = assay: Antifungal activity against Candida krusei isolates after 48 hrs by CLSI M27-A2 procedure based assay
How it was run: (§1)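 Candida isolates tested by CLSI M27-A2 broth microdilution at final 0.015–16 µg/ml, or 0.125–128 µg/ml for the comparator azole. Incubation was at 35°C with a visual read at 48 h. MIC-2 was the lowest concentration giving a prominent turbidity drop, about 50% growth inhibition.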

Candida tropicalis = assay: Antifungal activity against Candida tropicalis isolates after 48 hrs by CLSI M27-A2 procedure based assay; settings: Candida tropicalis, 48 h; how it was run: as §1
Candida parapsilosis = assay: Antifungal activity against Candida parapsilosis isolates after 48 hrs by CLSI M27-A2 procedure based assay; settings: Lodderomyces parapsilosis, 48 h; how it was run: as §1
Candida = assay: Antifungal activity against Candida sp. isolates after 48 hrs by CLSI M27-A2 procedure based assay
How it was run: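 Candida isolates were stored at –70°C as yeast suspensions and subcultured on potato dextrose or Sabouraud agar before use. Broth microdilution used DMSO drug stocks, with final well concentrations of 0.015–16 or 0.125–128 µg/ml depending on the azole. Plates were incubated at 35°C and read macroscopically at 48 h. MIC-2 was the lowest concentration giving a prominent turbidity decrease (~50% growth inhibition).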

Nakaseomyces glabratus = assay: Antifungal activity against Candida glabrata isolates after 48 hrs by CLSI M27-A2 procedure based assay; settings: Nakaseomyces glabratus, 48 h; how it was run: as §1
Candida albicans = assay: Antifungal activity against Candida albicans isolates after 48 hrs by CLSI M27-A2 procedure based assay; settings: Candida albicans, 48 h; how it was run: as §1

Work on OC(Cn1cncn1)(Cn1cncn1)c1ccc(F)cc1F [FLUCONAZOLE] yielded an MIC (Pichia kudriavzevii) of 16 µg/mL (≈ 52.2 µM), an MIC (Candida tropicalis) of 0.25 µg/mL (≈ 0.816 µM) and an MIC50 (Candida tropicalis) of 0.25 µg/mL (≈ 0.816 µM). It also gave an MIC90 (Candida tropicalis) of 2 µg/mL (≈ 6.53 µM), an MIC50 (Candida parapsilosis) of 0.5 µg/mL (≈ 1.63 µM) and an MIC90 (Candida parapsilosis) of 1 µg/mL (≈ 3.27 µM). For the same molecule, the MIC (Candida) was 0.25 µg/mL (≈ 0.816 µM), the MIC50 (Nakaseomyces glabratus) was 16 µg/mL (≈ 52.2 µM) and the MIC90 (Nakaseomyces glabratus) was 32 µg/mL (≈ 104 µM). It also gave an MIC50 (Candida albicans) of 0.25 µg/mL (≈ 0.816 µM) and an MIC90 (Candida albicans) of 16 µg/mL (≈ 52.2 µM).
